In the library only some 3.8% were active in any assay of this set; here they are far more common.
FN deposit inh: inhibitors of fibronectin matrix deposition, primary screen, AH1F cells, Alexa488-fibronectin fluorescence, plate reader; AH1F fibroblasts, overnight; inhibition, % at 12.6 µM; actives 0.086% (n = 350,000);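 active = mean inhibition across replicates of 30% or more, regardless of how many single replicates reach that level; inconclusive = mean under 30% yet at least half of replicates reach 30%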
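Schedule: 1 h cell adhesion before compound, then overnight fibronectin incubation; test system: AH1F fibroblast monolayer depositing Alexa488-labelled fibronectin into matrix; quantity: 10000 AH1F cells per well; probe or stimulus: fluorescent fibronectin at 24 nM final; signal: fluorescence, ex 485 nm, em 525 nm; evaluation: percent inhibition as loss of matrix-bound fibronectin fluorescence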
FGF22 binding: binders of human FGF22 protein, primary screen, FGF22 synaptogenesis inhibitor project, biophysical, thermal shift, single point. actives 1.5% (n = 340,000). Fibroblast growth factor 22 (Homo sapiens), Q9HCT0. activity (Tm shift, normalised), % at 9.99 µM. recombinant FGF22 thermal shift, SYPRO orange fluorescence; percent of sucrose octasulfate shift, DMSO zero. AID 651658, 2012;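 active = mean Tm shift, scaled 0 neutral to 100 positive control, at about 1.3% or above, every replicate too, limit read from the data; inconclusive = no clear call, values can overlap the other calls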
Target sequence (Q9HCT0 whole entry, looked up): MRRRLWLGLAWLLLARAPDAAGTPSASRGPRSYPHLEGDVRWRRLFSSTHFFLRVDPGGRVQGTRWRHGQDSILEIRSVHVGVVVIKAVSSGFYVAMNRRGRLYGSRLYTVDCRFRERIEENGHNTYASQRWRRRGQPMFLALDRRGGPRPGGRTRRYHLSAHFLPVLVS
DENV2 CPE: inhibitors of DENV2 cytopathic effect, primary screen, cell-based, plate reader, single concentration. AID 651640, 2012. DENV2-infected cells, cytopathic effect rescue. CPE inhibition, % at 9.99 µM. actives 1.7% (n = 350,000); in the data active = CPE inhibition above about 20%, passing the limit was not always enough; inconclusive = no clear call, values can overlap the other calls; tested in BHK-21 cells
Xi reactivation: activators of inactive X chromosome reactivation, primary screen, imaging, XiGFP fibroblasts, GFP high-content imaging, set 2. XiGFP mouse fibroblasts, % GFP-positive cells imaging, 3 d; cells co-treated with 5-aza-dC sensitizer; scaled so ellipticine positive control = 100%. AID 743238, 2013. activation, % at 7.58 µM. actives 0.055% (n = 360,000);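 active = mean normalized replicate activation at least 10% and every replicate at or above 10%; inconclusive = only one of the two criteria met; inactive = mean below 10% and not all replicates reach 10%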
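System: XiGFP fibroblasts, SV40-immortalized. Medium: DMEM plus 5-aza-dC sensitizer. Doses: single point. Timing: 3 d treatment, 15 min room-temperature fixation. Control set: ellipticine 6 µM.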
SIRT5 block: SIRT5 desuccinylase inhibitors, primary screen, biochemical, fluorescence imaging, single point, set 5; NAD-dependent protein deacylase sirtuin-5, mitochondrial (Homo sapiens), Q9NXA8; Purified SirT5, succinyl-peptide AMC, trypsin-coupled fluorescence; inhibition, % at 15 µM; actives 1.1% (n = 330,000); AID 652115, 2013; in the data active = inhibition above about 15%; inconclusive = no clear call, values can overlap the other calls
Target sequence (Q9NXA8 whole entry, looked up): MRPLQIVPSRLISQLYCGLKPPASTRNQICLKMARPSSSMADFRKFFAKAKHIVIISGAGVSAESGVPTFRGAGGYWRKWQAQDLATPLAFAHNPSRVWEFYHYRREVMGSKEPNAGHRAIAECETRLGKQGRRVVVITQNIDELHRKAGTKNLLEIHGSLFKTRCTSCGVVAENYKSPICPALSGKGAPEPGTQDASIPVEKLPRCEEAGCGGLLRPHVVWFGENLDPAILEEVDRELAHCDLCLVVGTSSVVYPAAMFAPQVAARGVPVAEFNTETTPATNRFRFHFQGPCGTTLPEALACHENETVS
ARNT TACC3 PPI: disruptors of ARNT/TACC3 protein interaction, primary screen, biochemical, AlphaScreen, single concentration | AlphaScreen His-ARNT PAS-B/GST-TACC3 binding, luminescence; TACC3 fragment carries E629A point mutation | inhibition, % at 9.99 µM | actives 0.66% (n = 390,000);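 active = mean inhibition of replicates at least 50% and at least half of replicates each reaching 50%; inconclusive = half or more replicates reach 50% but mean below 50%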
Large screens that a line does not name were inactive; ! = not active in a repeat.

C=CCn1c(C)nnc1SCC(=O)NC1CCCCC1	none
Cc1ccccc1-c1ccccc1N	FGF22 binding 44 (no result: ARNT TACC3 PPI)
N#C[C@H]1[C@H](c2ccc(C#Cc3ccccc3F)cc2)[C@@H](CO)N1C(=O)C1CCCCC1	ARNT TACC3 PPI 46.6
CC(=O)c1ccc(C(=O)Nc2sc3c(c2C(N)=O)CCN(Cc2ccccc2)C3)cc1	Xi reactivation 39
COc1ccccc1CNC(=O)C[C@@H]1C[C@H]2c3cc(N(C)C)ccc3O[C@H]2[C@@H](CO)O1	DENV2 CPE 47
COc1cccc(-c2ccc([C@H]3[C@H](CO)N4CCCCN(C(=O)c5ccc(F)cc5)C[C@@H]34)cc2)c1	DENV2 CPE 37 (no result: FN deposit inh)
O=C(CCCCCCCC(=O)c1ccccc1)c1ccccc1	FGF22 binding 44 (no result: ARNT TACC3 PPI)
CCCNC(=O)N1CC2(C1)CN(C(=O)CCC)[C@@H](CO)c1[nH]c3cc(OC)ccc3c12	DENV2 CPE 22 (no result: FN deposit inh, SIRT5 block, ARNT TACC3 PPI)
COCC#Cc1ccc([C@H]2[C@@H](CO)N3CCCCN(Cc4cccnc4)C[C@@H]23)cc1	DENV2 CPE 57.2
Nc1ccc(S(=O)(=O)NCc2ccccn2)cc1	none
O=C([C@@H]1[C@@H](CO)[C@@H]2Cn3c(cccc3=O)[C@@H]2N1CCC(F)(F)F)N1CCCCC1	ARNT TACC3 PPI 9.3 (no result: FN deposit inh)
N#Cc1c(Nc2ccccc2)[n+]([O-])c2ccc(Cl)cc2[n+]1[O-]	DENV2 CPE 21
CCOc1ccc(C(=O)N/N=C/c2ccccc2[N+](=O)[O-])cc1	none (no result: FGF22 binding, DENV2 CPE, SIRT5 block)
Cc1ccc(/C=N/NC(=O)C[n+]2ccccc2)o1	SIRT5 block 21.4 (no result: ARNT TACC3 PPI)
C[C@H](NC(=O)OC(C)(C)C)C(=O)N/N=C/c1cccc2nccnc12	ARNT TACC3 PPI 26.6
COc1ccccc1S(=O)(=O)N(C)C[C@@H]1Oc2cc(C#CCC3CCCC3)ccc2S(=O)(=O)N([C@H](C)CO)C[C@@H]1C	none
CN1C(=O)c2cc(NS(=O)(=O)c3ccc(Cl)cc3)ccc2OC[C@@H]2O[C@@H](CC(=O)N3CCc4ccccc4C3)CC[C@@H]21	none (no result: FGF22 binding)
Cc1ccc2[nH]c(C(=O)NN=C3CCCCC3)c(-c3ccccc3)c2c1	FGF22 binding 42.9
COc1ccc2c3c([nH]c2c1)[C@H](CO)N(CC1CC1)CC31CN(C(=O)c2ccccc2)C1	none (no result: FN deposit inh, SIRT5 block, ARNT TACC3 PPI)
COc1ccc(NC(=O)Nc2ccc3c(c2)CC(=O)N([C@H](C)CO)C[C@H](C)[C@@H](CN(C)Cc2ccc(C(=O)Nc4ccccc4N)cc2)O3)cc1	none (no result: FN deposit inh, SIRT5 block, ARNT TACC3 PPI)
COC(=O)C[C@@H]1CC[C@@H]2[C@@H](COc3ccc(NC(=O)Nc4c(C)noc4C)cc3C(=O)N2C)O1	none
CC(=O)N1CC[C@@H]2[C@H](CO)Nc3ccc(C#Cc4cccnc4)cc3[C@@H]21	SIRT5 block 17.9
O=C(NCCc1ccccc1)c1n[nH]c(=O)c2ccccc12	FGF22 binding 43
CCCNC(=O)Cn1c(-c2ccc(F)cc2)cc(C(=O)OCC)c1C	FGF22 binding 43 (no result: ARNT TACC3 PPI)
C[C@@H]1CN([C@@H](C)CO)C(=O)c2cc(NC(=O)Nc3ccccc3)ccc2O[C@@H](C)CCCCO[C@H]1CN(C)C(=O)Nc1ccccc1	none (no result: FGF22 binding, DENV2 CPE, SIRT5 block, ARNT TACC3 PPI)
CC(=O)NS(=O)(=O)c1ccc(NC(=S)NC(=O)CC(C)C)cc1	none
COC(=O)[C@]12CCCCC=C1N(Cc1cccc3ccccc13)C(=O)[C@H](CC(=O)NCc1ccccc1)C2	none (no result: ARNT TACC3 PPI)
C[C@@H]1CN([C@H](C)CO)C(=O)c2cc(NS(=O)(=O)c3cccs3)ccc2O[C@@H](C)CCCCO[C@@H]1CN(C)S(=O)(=O)c1ccccc1	none (no result: DENV2 CPE)
C[C@@H]1CN([C@H](C)CO)C(=O)c2cc(NS(=O)(=O)c3ccccc3)ccc2O[C@@H](C)CCCCO[C@@H]1CN(C)Cc1ccc(Cl)c(Cl)c1	SIRT5 block 15!
CCCNC(=O)C1(C)CCCN(Cc2ccc(Oc3ccccc3)cc2)C1 (stereo not given)	none (no result: ARNT TACC3 PPI)
COc1cccc(/C=C/C(=O)NCCc2ccc(OC)c(OC)c2)c1	DENV2 CPE 99 (no result: SIRT5 block)
CCOC(=O)c1cc(-c2ccc(F)cc2)n(CC(=O)NC(C)CC)c1C (stereo not given)	FGF22 binding 43
CC(=O)c1c(C)[nH]c(C(=O)N2CCN(c3ncccn3)CC2)c1C	SIRT5 block 16
Cc1cccc(-c2ccc([C@H]3[C@H](CO)N4CCCCN(Cc5cccnc5)C[C@@H]34)cc2)c1	none (no result: FN deposit inh, Xi reactivation)
COC1CCN(C(=O)CC2C(=O)NCCN2CC2CCCCC2)CC1 (stereo not given)	FGF22 binding 43 (no result: FN deposit inh)
C/C=C/c1ccc([C@@H]2[C@@H](CO)N(C(C)=O)[C@H]2CN(C(=O)COC)C(C)C)cc1	SIRT5 block 34
O=C(NC1CC1)c1ccc(NC(=O)C2CCCC2)cc1	DENV2 CPE 72 (no result: SIRT5 block)
COc1cccc(CN(C)C[C@H]2OCc3cn(nn3)CCCC(=O)N([C@@H](C)CO)C[C@H]2C)c1	none
C/C=C/c1ccc2c(c1)O[C@H](CN(C)C(=O)Nc1cc(F)ccc1F)[C@@H](C)CN([C@H](C)CO)S2(=O)=O	none (no result: FN deposit inh)
CCC1CN(C(=O)N2CCC(C(=O)Nc3ccccc3F)CC2)c2ccccc2O1 (stereo not given)	SIRT5 block 19.3
C[C@@H]1CN([C@@H](C)CO)C(=O)c2cc(NC(=O)Nc3ccc(F)cc3)ccc2O[C@@H](C)CCCCO[C@@H]1CN(C)C(=O)NC1CCCCC1	none
COc1ccc(OC)c(/C=C/C(=O)Nc2ccc3c(c2)CCC3)c1	DENV2 CPE 23
CCN(CC)C(=O)C(=O)c1ccn(-c2c(C)csc2C(=O)OC)c1	FGF22 binding 43 (no result: ARNT TACC3 PPI)
CC(=O)Nc1ccc(C(=O)NNC(=O)c2cccs2)cc1	FGF22 binding 43.7
CCCn1c2ccccc2c2nnc(SCCN3CCOCC3)nc21	SIRT5 block 18.9
COC(=O)[C@]12CCCCC=C1N(Cc1cccc3ccccc13)C(=O)[C@H](CC(=O)NCCC(C)C)C2	DENV2 CPE 109 (no result: ARNT TACC3 PPI)
O=C1NCCOCc2cn(nn2)CCC[C@@H]1Cc1ccccc1	none (no result: FGF22 binding, DENV2 CPE, SIRT5 block, ARNT TACC3 PPI)
COc1ccc2c(c1OC)C(=O)N1N=C(c3ccc(F)cc3)CC21 (stereo not given)	FGF22 binding 44
CN1/C(=C/C=C(C#N)C#N)C(C)(C)c2ccccc21	Xi reactivation 25

Source: PubChem BioAssay
